Measurements published in the EternaBench riboswitch data.

Test system: MS2 coat protein
Assay: apparent Kd, MS2 coat protein; higher = weaker binding; RNA-MaP array; FMN 200 µM where present
Procedure, shortened: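 Designs were transcribed by stalled E. coli RNA polymerase on Illumina sequencing-chip clusters. They were titrated with SNAP-549-labelled MS2 coat protein from 0.7 or 1.5 nM, doubling to 3 µM, in 100 mM Tris-HCl pH 7.5, 80 mM KCl, 4 mM MgCl2, BSA, DTT, yeast tRNA and Tween-20, without and then with constant ligand. The apparent Kd is the median of filtered per-cluster fits after normalisation of green signal to red-channel RNA signal and control-cluster median Fmax.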

[1] = designed as: OFF switch for flavin mononucleotide, no ligand
[2] = ligand present: flavin mononucleotide, designed as: OFF switch for flavin mononucleotide
[3] = designed as: ON switch for flavin mononucleotide, no ligand
[4] = ligand present: flavin mononucleotide, designed as: ON switch for flavin mononucleotide

In the case of “GUGACGAUGUAAGGAUAUGCUGAGGAAUACUCAGCAGAAGGUACAUGAGGAUCACCCAUGUAACGUCACAAUAAUAAUAAUAAU”, the “apparent Kd” value [1] is reported as 0.0133 µM and the “apparent Kd” value [2] is reported as 0.0241 µM.

For “ACAUUUAAUACAGGAUAUGUUAGUAUACAGUAGAUUGGUUAUUACACAACAACAGAAGGGUAGUACAUGAGGAUCACCCAUGUA”, the “apparent Kd” value [3] was 0.0156 µM and the “apparent Kd” value [4] was 0.0121 µM.

“AGUCGGAGCAGAGGAUAUACAUGAGGAUCACCCAUGUAAAUGAAAGAUAAGCUGGAAACAGCAAUGUAGAAGGCUGCUCCGACA” was tested, and the “apparent Kd” value [1] was 0.0192 µM and the “apparent Kd” value [2] was 0.0916 µM.

With “CACUGCAUGUAAGGAUAUCGACUGGAUAACAGUCGAGAAGGUACAUGAGGAUCACCCAUGUAAAUAAUAAUAAAUAAAGCAGUG” the “apparent Kd” value [1] was 0.0151 µM and the “apparent Kd” value [2] was 0.0251 µM.

With “AAAAGACAUGAGGAUCACCCAUGUCAAAACAUAGGAGGAUAUGUCUUGAAAAAAGACUUGACAGAAGGCCUUUGUC” the “apparent Kd” value [3] was 0.0179 µM and the “apparent Kd” value [4] was 0.0158 µM.

“GAUUACAUCACAGGAUAUAGAAUAAAACAGAUUUUAGAAGGGUGAGCCUCGUCGACCGCGACAUGAGGAUCACCCAUGUUGUGU” was tested, and the “apparent Kd” value [3] was 0.0184 µM and the “apparent Kd” value [4] was 0.0357 µM.

“GUGGUCAGACAUGAGGAUCACCCAUGUGGAAUAAAUAAGGAACAGGAUAUGGAAUAUAGGAUAUACCAGAAGGGUUGGUUGGUG” was tested, and the “apparent Kd” value [3] was 0.0723 µM and the “apparent Kd” value [4] was 0.0824 µM.

With “ACGUAUAGAGGAUAUAGUGAAUAUUACAUGAGGAUCACCCAUGUUCUUCAAAGUAUAUUUCUAGAAGGCUAAUGAA” the “apparent Kd” value [1] was 0.035 µM and the “apparent Kd” value [2] was 0.0927 µM.

“UUACAGGUUUAAGGCGUUCCCAGACAUGAGGAUCACCCAUGUAGAAGGACCGUAAGAAAUUUUCGGUAGGAUAUACAUUAAGGG” was tested, and the “apparent Kd” value [1] was 0.0286 µM and the “apparent Kd” value [2] was 0.0292 µM.

With “AUCGAACAUGAGGAUCACCCAUGUUAGGAUAUUGGAUAGCGCGCUGGUGUAGUGUAUCCAAGAAGGGACUGGUG” the “apparent Kd” value [1] was 0.0665 µM and the “apparent Kd” value [2] was 0.101 µM.

“UUUUAACAUGAGGAUCACCCAUGUGAGGAUAUCGAUUUUUUUAUUAAUAUUAAUAAAACGAGAAGGCACAUUUU” was tested, and the “apparent Kd” value [1] was 0.0762 µM and the “apparent Kd” value [2] was 0.0759 µM.

“UGAUAGGACAGAGGAUAUACGUAUAUUCUCCUAAACAUGAGGAUCACCCAUGUAGAAGGCUGUCCUAUCUAAGUCGGAAACGAC” was tested, and the “apparent Kd” value [1] was 0.0054 µM and the “apparent Kd” value [2] was 0.0234 µM.

With “ACAUAAAUUCGAGGAUAUCGGUGAAAUAAUUUACGAGAAGGCGAUAAUAGUUAUAAACUUAUAGACAUGAGGAUCACCCAUGUA” the “apparent Kd” value [3] was 0.0316 µM and the “apparent Kd” value [4] was 0.0324 µM.

For “GCUAGUAUUGCAGGAUAUUGUGAAUAAUUAUUUCAAGAAGGGCAUAACAUGAGGAUCACCCAUGUCUUCCUUUUGAAUACUAGC”, the “apparent Kd” value [1] was 0.00695 µM and the “apparent Kd” value [2] was 0.00651 µM.

For “CACGGCAUCGGAGGAUAUACAUGAGGAUCACCCAUGUGGGUUGUACGCCGUGUAGAAGGCCGAGACCACCUUCUAGCUGGGAAG”, the “apparent Kd” value [1] was 0.0117 µM and the “apparent Kd” value [2] was 0.0331 µM.

With “CUGUUAUAGGUCCAGAAUUACAACAUGAGGAUCACCCAUGUGCAGGAUAUCGGGUUAAUAAACGACGAGAAGGGCAUAGUCACG” the “apparent Kd” value [1] was 0.0356 µM and the “apparent Kd” value [2] was 0.104 µM.

In the case of “ACAUGAGGAUCACCCAUGUGAACAUAGGAUAUUGGUGAUCAGGCGUGUUAUACAGGAUAGGUCUGCGAGAAGGGUGUACGUUGC”, the “apparent Kd” value [3] is reported as 0.367 µM and the “apparent Kd” value [4] is reported as 0.0717 µM.

With “GUUUUUUCUCAUGUACAUGAGGAACAUGAGGAUCACCCAUGUAGAAGGAAUUUUUUUAAGUUUAGUUAGGAUAUACAUAUAUUG” the “apparent Kd” value [1] was 0.0488 µM and the “apparent Kd” value [2] was 0.0286 µM.

“ACAUGGAAUACAGGAUAUGUAAGUUUUAAGUAGAUUGGUUAUUACUUUACAACAGAAGGGUAAUACAUGAGGAUCACCCAUGUA” was tested, and the “apparent Kd” value [3] was 0.0191 µM and the “apparent Kd” value [4] was 0.016 µM.

With “AGUCGGAGCAGAGGAUAUUACAUGAGGAUCACCCAUGUAUAAAAUGGAAGCUGGAAACAGCAAUGUAAGAAGGCUGCUCCGACA” the “apparent Kd” value [1] was 0.064 µM and the “apparent Kd” value [2] was 0.296 µM.

In the case of “GGGUACAUCGGAGGAUAUCAUGUAAAUACAUGAGGAUCACCCAUGUCGAUGGAGACAUCGGACAUUGAGAAGGCCGAUGUACCG”, the “apparent Kd” value [3] is reported as 0.0292 µM and the “apparent Kd” value [4] is reported as 0.00579 µM.

In the case of “CCUCCACAUUAGGAUAUCGUCACAGAAAUGUGACGAGAAGGAAUGACAUGAGGAUCACCCAUGUUAACGUGAUG”, the “apparent Kd” value [1] is reported as 0.0344 µM and the “apparent Kd” value [2] is reported as 0.195 µM.

With “ACAUUGUUAGGAUAUGCUGCUCGUCACUUGCGUGAUGAGUAGCAGAAGGAACAUGAGGAUCACCCAUGUAAAGA” the “apparent Kd” value [1] was 0.0337 µM and the “apparent Kd” value [2] was 0.0561 µM.

In the case of “AAUUUAAUACAUGAGGAUCACCCAUGUAAUACUUGUAAGAUCAAGGAUAUCAGCUCGAUUAGAGCUGAGAAGGUGAUCACAUGU”, the “apparent Kd” value [3] is reported as 0.0731 µM and the “apparent Kd” value [4] is reported as 0.204 µM.

With “GAUAGGACAGAGAAGGACAUAGCUAGAGAUACUAGCAUAAGAACUUUCACAUGAGGAUCACCCAUGUAGGAUAUCUGUCCUAUC” the “apparent Kd” value [1] was 0.00496 µM and the “apparent Kd” value [2] was 0.00553 µM.

“UCUUGUGUUGAGGAUAUGCGCCGGCUCGCUGGCGCAGAAGGCGGCACAUGAGGAUCACCCAUGUCAGUUCGCGA” was tested, and the “apparent Kd” value [1] was 0.502 µM and the “apparent Kd” value [2] was 0.0607 µM.

“UUUAUAUUCAGAGGAUAUUGAUGUUGUAUUUUACAAGAAGGCUGUUUGUUUUGUAAUGUUAUUAUACAUGAGGAUCACCCAUGU” was tested, and the “apparent Kd” value [3] was 0.0206 µM and the “apparent Kd” value [4] was 0.0173 µM.

In the case of “ACAUUGUGAGGAUAUCCGAAGAAGGUCCGGAAGGUUCGGGUGGAGAAGGCACAUGAGGAUCACCCAUGUGUGGG”, the “apparent Kd” value [1] is reported as 0.0518 µM and the “apparent Kd” value [2] is reported as 0.137 µM.

With “CGGUCAUGAGGAUAUCGAGGUUAGUACAUGAGGAUCACCCAUGUUAUCCAGGUGUCGGUUCGAGAAGGCAUGUCCG” the “apparent Kd” value [1] was 0.461 µM and the “apparent Kd” value [2] was 0.753 µM.

With “GGCGAACAGGCUAACAUGAGGAUCACCCAUGUGGACUCAUGCGAGGAUAUCGGGAAGGAGGAUUCCGAGAAGGUGCGGUGAGCC” the “apparent Kd” value [3] was 0.788 µM and the “apparent Kd” value [4] was 0.304 µM.

In the case of “GAGUGGUGGAGAGGAUAUACAUUGUUAUUCACUGUAGAAGGUUCUAACAUGAGGAUCACCCAUGUAGGACUAUUCCUGAGUUUU”, the “apparent Kd” value [3] is reported as 0.0124 µM and the “apparent Kd” value [4] is reported as 0.00982 µM.

In the case of “UGAUAGGACAGAGGAUAUACCGAUAGGAUCUACUAUCGAAUAAUCCUCACAUGAGGAUCACCCAUGUAGAAGGCUGUCCUAUCU”, the “apparent Kd” value [1] is reported as 0.0197 µM and the “apparent Kd” value [2] is reported as 0.144 µM.

For “ACACAACAUGAGGAUCACCCAUGUCAGGAUAUGCAGAACAAGAACAAGACAAGACAGAGCAGAAGGGACAACAC”, the “apparent Kd” value [1] was 0.0394 µM and the “apparent Kd” value [2] was 0.0356 µM.

In the case of “AGGUGAGCCGUCAGGAUAUGCGUUCCGUAGGGUCAGCAGAAGGGACAUGAGGAUCACCCAUGUUUCGCACGUGG”, the “apparent Kd” value [1] is reported as 0.0342 µM and the “apparent Kd” value [2] is reported as 0.0711 µM.

“GGAUCGUAUGUCAGGAUAUACCACUGGAUACAGUGGUAGAAGGGACAUGAGGAUCACCCAUGUCCUAUCGAUCC” was tested, and the “apparent Kd” value [1] was 0.013 µM and the “apparent Kd” value [2] was 0.0166 µM.

For “GUGUAGCAAGGAUAUACAUGAGGAUCACCCAUGUGAAUAAGAUAGAAUAAGAUAAAGUGUAGAAGGUGUAGUGU”, the “apparent Kd” value [1] was 0.0353 µM and the “apparent Kd” value [2] was 0.0357 µM.

In the case of “AUACUGAGCGUAAAUUACCUGAACAUGAGGAUCACCCAUGUGGAGGAUAUUGACCUAGCAAAGCUCGAGAAGGCCACUGGGAUG”, the “apparent Kd” value [1] is reported as 0.0323 µM and the “apparent Kd” value [2] is reported as 0.0187 µM.

For “AUAUAACAUGAGGAUCACCCAUGUCUCUAAAGUCGAGGAUAUGGGCAGGUUAUAUCCGAACCAGAAGGCGGGUUAU”, the “apparent Kd” value [3] was 0.315 µM and the “apparent Kd” value [4] was 0.717 µM.

With “ACGACGAAAGUCGAACGAUGUAGCAGAAGGACAUGAGGAUCACCCAUGUCAGCUGUAACAGCCAUGUAGGAUAUGCUACAUCGU” the “apparent Kd” value [1] was 0.00429 µM and the “apparent Kd” value [2] was 0.00541 µM.

“AUCAGCUCGUCAGGAUAUACGUCACUGAGUCAGCAGUGUGGUAAGAUCACAUGAGGAUCACCCAUGUAGAAGGGACGAGCUGAU” was tested, and the “apparent Kd” value [1] was 0.0163 µM and the “apparent Kd” value [2] was 0.241 µM.

For “UCGGAGUAAGUGAGGAUAUGUGCGCCUUUAAGCGUACAGAAGGCACAUGAGGAUCACCCAUGUGAGGCCUGCCA”, the “apparent Kd” value [1] was 0.0189 µM and the “apparent Kd” value [2] was 0.039 µM.

“GUACCUUAUGAGAAGGCGAUCAUGAAACAUGAUCGAGGAUAUCAUGUAAACAUGAGGAUCACCCAUGUAUGGGUAUUAUGGUAG” was tested, and the “apparent Kd” value [3] was 0.0408 µM and the “apparent Kd” value [4] was 0.0113 µM.

For “UGUUGUGAACAGAACAUGAGGAUCACCCAUGUGCACUCGUGUAAGGAUAUACAAUCGUAUGGAAAGUAGAAGGUACUAAUUAUG”, the “apparent Kd” value [4] was 0.12 µM.

In the case of “CAGCCCUGAGGAUAUCCCUACUCGCACAUGAGGAUCACCCAUGUCCUCCUCCGGGCUUCGGGAGAAGGCAGGUCUC”, the “apparent Kd” value [1] is reported as 0.0225 µM and the “apparent Kd” value [2] is reported as 0.0935 µM.

In the case of “UGUUGUAGUACAGGAUAUGCGGUGGAUUCGGACAUGAGGAUCACCCAUGUGCCUUUAUAACGUCUGCAGAAGGGUGAAAGAACG”, the “apparent Kd” value [3] is reported as 0.5 µM and the “apparent Kd” value [4] is reported as 0.13 µM.

“AGCUGACGAGGAUAUACAUGAGGAUCACCCAUGUUGGUUCAGCGACGAUAGUCGCAAUGUAGAAGGUGUCAGCU” was tested, and the “apparent Kd” value [1] was 0.126 µM and the “apparent Kd” value [2] was 0.664 µM.

In the case of “CACUGCAUGUAAGGAUAUCGACUGGAAUACAGUCGAGAAGGUACAUGAGGAUCACCCAUGUAAAUAAUAAUAAAUAAAGCAGUG”, the “apparent Kd” value [1] is reported as 0.0153 µM and the “apparent Kd” value [2] is reported as 0.0244 µM.

For “AGCAUGGUAGGAUAUACGGAACAUUAGGGUUUGUUAUGUGGACAUGAGGAUCACCCAUGUAGAAGGGCCGUGCA”, the “apparent Kd” value [1] was 0.0356 µM and the “apparent Kd” value [2] was 0.0675 µM.
